Assay results as given in ChEMBL document CHEMBL1140869, “Organocatalyzed highly atom economic one pot synthesis of tetrahydropyridines as antimalarials” (2009).
Converted amounts (≈) assume the structure as drawn.

Key:
Assay type in all cases: functional
[1] = tested on: Plasmodium falciparum; experiment: Antimalarial schizonticidal activity against Plasmodium falciparum 3D7 infected erythrocytes at 5 ug/ml after 30-39 hrs
How it was run: (§1)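 Schizont maturation test (WHO protocol, minor modifications): drug dilutions in complete RPMI 1640 with parasite added. Final culture was 3–4% hematocrit and 1.0–2.0% parasitized erythrocytes (>95% rings), with 0.5% AlbuMax II and 15 µM hypoxanthine. Incubated 30–39 h at 37 °C under 5% CO2. Giemsa-stained thin smears were scored for schizont maturation relative to untreated controls, giving % schizont inhibition at each concentration.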

[2] = tested on: Plasmodium falciparum; experiment: Antimalarial schizonticidal activity against Plasmodium falciparum 3D7 infected erythrocytes at 10 ug/ml after 30-39 hrs; how it was run: as §1
[3] = tested on: Plasmodium falciparum; experiment: Antimalarial schizonticidal activity against Plasmodium falciparum 3D7 infected erythrocytes at 1.25 ug/ml after 30-39 hrs; how it was run: as §1
[4] = tested on: Plasmodium falciparum; experiment: Antimalarial schizonticidal activity against Plasmodium falciparum 3D7 infected erythrocytes at 2.5 ug/ml after 30-39 hrs; how it was run: as §1
[5] = tested on: Plasmodium falciparum; experiment: Antimalarial activity schizonticidal against Plasmodium falciparum 3D7 infected erythrocytes at 0.05 ug/ml after 30-39 hrs; how it was run: as §1
[6] = tested on: Plasmodium falciparum; experiment: Antimalarial schizonticidal activity against Plasmodium falciparum 3D7 infected erythrocytes at 0.78 ug/ml after 30-39 hrs; how it was run: as §1
[7] = tested on: Plasmodium falciparum; experiment: Antimalarial schizonticidal activity against Plasmodium falciparum 3D7 infected erythrocytes at 0.09 ug/ml after 30-39 hrs; how it was run: as §1
[8] = tested on: Plasmodium falciparum; experiment: Antimalarial schizonticidal activity against Plasmodium falciparum 3D7 infected erythrocytes at 0.19 ug/ml after 30-39 hrs; how it was run: as §1
[9] = tested on: Plasmodium falciparum; experiment: Antimalarial schizonticidal activity against Plasmodium falciparum 3D7 infected erythrocytes at 0.39 ug/ml after 30-39 hrs; how it was run: as §1
[10] = tested on: Plasmodium falciparum; experiment: Antimalarial schizonticidal activity against Plasmodium falciparum 3D7 infected erythrocytes after 30-39 hrs; how it was run: as §1

SMILES | inhibition at 5 µg/mL [1] | inhibition at 10 µg/mL [2] | inhibition at 1.25 µg/mL [3] | inhibition at 2.5 µg/mL [4] | inhibition at 0.05 µg/mL [5] | inhibition at 0.78 µg/mL [6] | inhibition at 0.09 µg/mL [7] | inhibition at 0.19 µg/mL [8] | inhibition at 0.39 µg/mL [9] | MIC [10]
COC(=O)C1=C(Nc2ccc(Cl)cc2)CC(c2ccc(Br)cc2)N(c2ccc(Cl)cc2)C1c1ccc(Br)cc1 (centres undefined) | 0% | 33% | 0% | 0% | – | – | – | – | – | –
COC(=O)C1=C(Nc2ccc(OC)cc2)CC(c2ccc(F)cc2)N(c2ccc(OC)cc2)C1c1ccc(F)cc1 (centres undefined) | 100% | 100% | 100% | 100% | 91% | 100% | 100% | 100% | 100% | –
COC(=O)C1=C(Nc2ccc(OC)cc2)CC(c2cccc(Cl)c2)N(c2ccc(OC)cc2)C1c1cccc(Cl)c1 (centres undefined) | 100% | 100% | 33% | 100% | – | – | – | – | – | –
COC(=O)C1=C(Nc2ccccc2)CC(c2ccc(Br)cc2)N(c2ccccc2)C1c1ccc(Br)cc1 (centres undefined) | 100% | 100% | 46% | 85% | – | – | – | – | – | –
CCOC(=O)C1=C(Nc2ccc(Cl)cc2)CC(c2ccc(Cl)cc2)N(c2ccc(Cl)cc2)C1c1ccc(Cl)cc1 (centres undefined) | 66% | 83% | 0% | 0% | – | – | – | – | – | –
COC(=O)C1=C(Nc2ccccc2)CC(c2cccc(Cl)c2)N(c2ccccc2)C1c1cccc(Cl)c1 (centres undefined) | 81% | 100% | 46% | 81% | – | – | – | – | – | –
COC(=O)C1=C(Nc2ccc(Br)cc2)CC(c2ccc(OC)cc2)N(c2ccc(Br)cc2)C1c1ccc(OC)cc1 (centres undefined) | 100% | 100% | 25% | 91% | – | – | – | – | – | –
CCOC(=O)C1=C(Nc2ccc(OC)cc2)CC(c2cccc(Cl)c2)N(c2ccc(OC)cc2)C1c1cccc(Cl)c1 (centres undefined) | 92% | 100% | 16% | 50% | – | – | – | – | – | –
CCOC(=O)C1=C(Nc2ccccc2)CC(c2cccnc2)N(c2ccccc2)C1c1cccnc1 (centres undefined) | 100% | 100% | 100% | 100% | 42% | 100% | 42% | 97% | 100% | –
CCOC(=O)C1=C(Nc2ccc(Cl)cc2)CC(c2cccs2)N(c2ccc(Cl)cc2)C1c1cccs1 (centres undefined) | 100% | 100% | 86% | 93% | – | – | – | – | – | –
COC(=O)C1=C(Nc2ccccc2)CC(c2ccc(OCc3ccccc3)cc2)N(c2ccccc2)C1c1ccc(OCc2ccccc2)cc1 (centres undefined) | 2% | 23% | 0% | 2% | – | – | – | – | – | –
CCOC(=O)C1=C(Nc2ccccc2)CC(c2ccccc2)N(c2ccccc2)C1c1ccccc1 (centres undefined) | 100% | 100% | 25% | 92% | – | – | – | – | – | –
COC(=O)C1=C(Nc2ccccc2)CC(c2ccc(F)cc2)N(c2ccccc2)C1c1ccc(F)cc1 (centres undefined) | 100% | 100% | 100% | 100% | 16% | 100% | 33% | 75% | 100% | –
CCOC(=O)C1=C(Nc2ccc(OC)cc2)CC(c2ccccc2)N(c2ccc(OC)cc2)C1c1ccccc1 (centres undefined) | 100% | 100% | 100% | 100% | 0% | 66% | 0% | 0% | 33% | –
COC(=O)C1=C(Nc2ccccc2)CC(c2ccc(OC)cc2)N(c2ccccc2)C1c1ccc(OC)cc1 (centres undefined) | 100% | 100% | 100% | 100% | 25% | 94% | 45% | 47% | 67% | –
COC(=O)C1=C(Nc2ccc(Cl)cc2)CC(c2ccc(F)cc2)N(c2ccc(Cl)cc2)C1c1ccc(F)cc1 (centres undefined) | 100% | 100% | 93% | 100% | – | – | – | – | – | –
CCN(CC)CCCC(C)Nc1ccnc2cc(Cl)ccc12 (centres undefined) [CHLOROQUINE] | 100% | 100% | 86% | 97% | 54% | 100% | 86% | 97% | 100% | 0.025 µg/mL (≈ 0.0782 µM)
COC(=O)C1=C(Nc2ccc(OC)cc2)CC(c2cccs2)N(c2ccc(OC)cc2)C1c1cccs1 (centres undefined) | 100% | 100% | 100% | 100% | 16% | 100% | 25% | 75% | 100% | –
COC(=O)C1=C(Nc2ccc(OC)cc2)CC(c2ccc(Br)cc2)N(c2ccc(OC)cc2)C1c1ccc(Br)cc1 (centres undefined) | 100% | 100% | 33% | 95% | – | – | – | – | – | –
COC(=O)C1=C(Nc2ccc(OC)cc2)CC(c2ccc(OC)cc2)N(c2ccc(OC)cc2)C1c1ccc(OC)cc1 (centres undefined) | 100% | 100% | 86% | 90% | – | – | – | – | – | –
COC(=O)C1=C(Nc2ccccc2)CC(c2ccccc2)N(c2ccccc2)C1c1ccccc1 (centres undefined) | 100% | 100% | 100% | 100% | 0% | 96% | 0% | 33% | 90% | –
COC(=O)C1=C(Nc2ccc(Cl)cc2)CC(c2ccc(OC)cc2)N(c2ccc(Cl)cc2)C1c1ccc(OC)cc1 (centres undefined) | 100% | 100% | 100% | 100% | 16% | 95% | 33% | 41% | 75% | –
